Test [1] deals with T1, 3-oxo-5-alpha-steroid 4-dehydrogenase 1 (Homo sapiens) (UniProt P18405).
T1 sequence (whole entry): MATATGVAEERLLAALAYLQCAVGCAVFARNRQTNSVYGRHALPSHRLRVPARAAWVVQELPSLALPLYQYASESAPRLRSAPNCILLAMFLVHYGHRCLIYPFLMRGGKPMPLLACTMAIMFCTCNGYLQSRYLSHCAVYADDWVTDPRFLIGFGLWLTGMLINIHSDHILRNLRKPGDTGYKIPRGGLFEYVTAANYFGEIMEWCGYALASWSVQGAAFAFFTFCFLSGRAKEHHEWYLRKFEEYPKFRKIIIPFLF
The experiment in a line: Inhibition of Steroid 5-alpha-reductase type I of human DU 145 prostatic tumor cell line, at 10 uM. The procedure, abridged: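 Intact DU145 cells (type 1 source) seeded at 180 000/well and left to adhere overnight. Compound added in DMSO to complete medium, then 6 h at 37 °C in 5% CO2 with [³H]androstenedione, 5 nM. Medium extracted twice with ether, steroids separated by radio-HPLC. Product formed expressed as % of triplicate no-inhibitor controls; screened at 10 μM.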

Test [2] concerns the target T2, 3-oxo-5-alpha-steroid 4-dehydrogenase 1 (Rattus norvegicus) (UniProt P24008).
T2 sequence (whole entry): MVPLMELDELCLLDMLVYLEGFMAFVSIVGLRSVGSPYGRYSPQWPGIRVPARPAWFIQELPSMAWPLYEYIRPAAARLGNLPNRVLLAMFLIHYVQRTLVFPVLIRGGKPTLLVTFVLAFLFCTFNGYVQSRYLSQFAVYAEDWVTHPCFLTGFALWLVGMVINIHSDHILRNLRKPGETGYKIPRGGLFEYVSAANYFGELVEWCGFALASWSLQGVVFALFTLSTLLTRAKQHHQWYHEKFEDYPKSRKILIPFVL
The experiment in a line: Inhibition of Steroid 5-alpha-reductase type I of rat ventral prostate (RVP). Format: tissue-based. Details: concentration or dose not given beside the values. The note with it: Prostate gland, concentration not given here. The procedure, abridged:
(§1)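 Rat ventral prostate 105000g pellet made in 20 mM phosphate pH 6.6 with […] and 1 mM DTT at 0–4 °C. About 250 μg protein incubated 30 min at 37 °C in 40 mM phosphate pH 6.6 with 200 μM NADPH, 0.21 μM [1,2-³H]testosterone and 2% DMSO. Ether extraction, radio-HPLC of T and DHT. % inhibition at 10 μM or IC50; duplicates.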

The target of test [3] is T3, 3-oxo-5-alpha-steroid 4-dehydrogenase 2 (Homo sapiens, UniProt P31213).
T3 sequence (P31213 whole entry): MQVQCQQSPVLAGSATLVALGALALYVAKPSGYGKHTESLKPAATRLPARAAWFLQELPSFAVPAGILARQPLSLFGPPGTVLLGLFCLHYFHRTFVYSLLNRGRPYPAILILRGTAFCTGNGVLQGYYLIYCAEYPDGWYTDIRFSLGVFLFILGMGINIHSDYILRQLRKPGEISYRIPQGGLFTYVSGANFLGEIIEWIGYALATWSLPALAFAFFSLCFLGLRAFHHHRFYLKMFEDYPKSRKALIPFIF
Briefly: Inhibition of Steroid 5-alpha-reductase type 2 from human benign prostatic hyperplasia (BPH) tissue. The procedure, abridged:
(§2)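 Human BPH prostate 105000g pellet (nuclei, mitochondria, microsomes) prepared in citrate buffer pH 5.5. Incubation of about 125 μg protein for 30 min at 37 °C in 40 mM citrate pH 5.5 with 100 μM NADPH, 0.21 μM [1,2-³H]testosterone and 2% DMSO. Reaction stopped with NaOH, steroids extracted with ether, T/DHT separated by radio-HPLC. Single 10 μM test or IC50; duplicates.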

Test [4] has as its target T4, 3-oxo-5-alpha-steroid 4-dehydrogenase 2 (Rattus norvegicus) (UniProt P31214).
T4 sequence (whole entry): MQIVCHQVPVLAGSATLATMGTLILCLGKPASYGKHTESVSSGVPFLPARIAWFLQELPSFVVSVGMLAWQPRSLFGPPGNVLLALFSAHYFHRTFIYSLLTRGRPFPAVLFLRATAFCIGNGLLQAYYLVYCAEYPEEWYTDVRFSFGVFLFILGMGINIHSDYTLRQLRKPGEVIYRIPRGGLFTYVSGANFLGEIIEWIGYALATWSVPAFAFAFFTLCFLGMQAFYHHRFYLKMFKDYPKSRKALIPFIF
Briefly: (§3) Inhibition of Steroid 5-alpha-reductase type 2 of rat ventral prostate (RVP). The note with it: Prostate gland, concentration not given here. Details: concentration or dose not given beside the values. The procedure, abridged:
(§4)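 Type 2 source: rat ventral prostate homogenized in citrate buffer pH 5.5, 105000g pellet. About 250 μg protein incubated 30 min at 37 °C in 40 mM citrate pH 5.5 with 200 μM NADPH, 0.21 μM [1,2-³H]testosterone and 2% DMSO. NaOH stop, ether extraction, radio-HPLC of T/DHT. Result given as % inhibition at 10 μM or IC50, run in duplicate.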

Test [5] has as its target 3-oxo-5-alpha-steroid 4-dehydrogenase 2 (Homo sapiens, UniProt P31213). The experiment in a line: In vitro inhibitory activity against Steroid 5-alpha-reductase type 2 of human benign prostatic hyperplasia (BPH) tissue. A digest of the protocol: as §2
Test [6] concerns the target T5, 3-oxo-5-alpha-steroid 4-dehydrogenase 2 (Rattus norvegicus, UniProt P31214).
T5 sequence (P31214 whole entry): T4 sequence (whole entry)
Described as §3. Format: tissue-based, Prostate gland. The procedure, abridged:
as §4

Test [7] concerns the target T6, 3-oxo-5-alpha-steroid 4-dehydrogenase 1 (Rattus norvegicus, UniProt P24008).
T6 sequence (P24008 whole entry): T2 sequence (whole entry)
Briefly: Inhibition of Steroid 5-alpha-reductase type I from rat ventral prostate (RVP). It is filed as tissue-based, Prostate gland. The procedure, abridged: as §1

Molecule `O=C(O)c1ccc(C=C2CCN(C(=O)C(C3CCCCC3)C3CCCCC3)CC2)c(F)c1` yielded an inhibition in test [1] of 12%.

On to `O=C(O)c1ccc(OC2CCN(C(=O)C34CC5CC(CC(C5)C3)C4)CC2)cc1`, for which the inhibition in test [2] was found to be 18%; in test [1], 7%; in test [4], 21%. Further, the 50% inhibitory concentration (IC50) in test [3] is 430 nM.

On to `O=C(O)c1ccc(OC2CCN(C(=O)C(c3ccccc3)c3ccccc3)CC2)cc1`, for which the figures for the inhibition in test [2] and in test [4] were 62% and 58%, respectively. The molecule further had an IC50 in test [5] of 1300 nM.

Turning to `O=C(O)Cc1ccc(C=C2CCN(C(=O)C(C3CCCCC3)C3CCCCC3)CC2)cc1`, the inhibition was found to be 66% in test [2], 6% in test [1] and 56% in test [4]. In test [3], this molecule showed an IC50 of 6 nM.

Regarding `COc1cc(C(=O)O)ccc1C=C1CCN(C(=O)C(C2CCCCC2)C2CCCCC2)CC1`, the figures for the inhibition in test [2], in test [1] and in test [4] were 55%, 5% and 43%, respectively. In test [3], this molecule registered an IC50 of 130 nM.

As to `COc1cc(C(=O)O)ccc1C=C1CCN(C(=O)C23CC4CC(CC(C4)C2)C3)CC1`, the figures for the inhibition in test [2], in test [1] and in test [4] were 52%, 10% and 51%, respectively. Moreover, half-maximal inhibition in test [3] (IC50) was put at 1200 nM.

For the molecule `O=C(O)c1cccc(C=C2CCN(C(=O)C(C3CCCCC3)C3CCCCC3)CC2)c1`, the inhibition is 35% in test [2] and 25% in test [4]. Also, the IC50 in test [5] amounted to 700 nM.

`O=C(O)Cc1ccc(C=C2CCN(C(=O)C(C3CCCCC3)C3CCCCC3)CC2)c(F)c1` [listing 1 of 2 here]: the IC50 in test [6] is 38 nM; in test [7], 3200 nM; in test [3], 7 nM.

In test [1], `O=C(O)c1ccc(C=C2CCN(C(=O)C(c3ccccc3)c3ccccc3)CC2)cc1` displayed an inhibition of 26%. The IC50 in test [6] worked out at 370 nM; in test [7] it was 3400 nM; in test [3] it was 530 nM.

On to `O=C(O)c1ccc(C=C2CCN(C(=O)C(C3CCCCC3)C3CCCCC3)CC2)cc1` [listing 1 of 2 here], for which the values for the inhibition in test [2] and in test [1] were 51% and 46%, respectively.

For `O=C(O)c1ccc(C=C2CCN(C(=O)C(C3CCCCC3)C3CCCCC3)CC2)cc1` [listing 2 of 2 here], the IC50 in test [6] was determined as 80 nM; in test [3], 60 nM.

`COc1cc(C(=O)O)ccc1C=C1CCN(C(=O)C(c2ccccc2)c2ccccc2)CC1` gave an inhibition in test [1] of 8%. Moreover, the IC50 in test [6] was determined as 940 nM; in test [7] it was 1900 nM; in test [3] it was 3500 nM.

Take `O=C(O)Cc1ccc(C=C2CCN(C(=O)C(C3CCCCC3)C3CCCCC3)CC2)c(F)c1` [listing 2 of 2 here]: the inhibition in test [1] turned out to be 4%.

In test [1], `O=C(O)c1ccc(C=C2CCN(C(=O)C34CC5CC(CC(C5)C3)C4)CC2)c(F)c1` had an inhibition of 20%. For the same molecule, the IC50 in test [6] amounted to 3500 nM; in test [7], 2700 nM; in test [3], 210 nM.

In turn, `O=C(O)c1ccc(C=C2CCN(C(=O)C(c3ccccc3)c3ccccc3)CC2)c(F)c1` had an inhibition in test [1] of 2%. The IC50 in test [6] is 1100 nM; in test [7] it was 1100 nM; in test [3], 410 nM.

As to `O=C(O)c1ccc(C=C2CCN(C(=O)CC(c3ccccc3)c3ccccc3)CC2)cc1`, the inhibition in test [1] is 8%. Besides, the values for the IC50 in test [6], in test [7] and in test [3] were 880 nM, 1600 nM and 1100 nM, respectively.

In turn, `O=C(O)c1ccc(C=C2CCN(C(=O)N(c3ccccc3)c3ccccc3)CC2)cc1` showed an inhibition in test [1] of 22%. Further, the IC50 in test [6] stood at 690 nM; in test [7], 540 nM; in test [3], 830 nM.

For the molecule `O=C(O)c1ccc(C=C2CCN(C(=O)C34CC5CC(CC(C5)C3)C4)CC2)cc1`, the inhibition in test [1] is 44%. The IC50 is 2500 nM in test [6], 5600 nM in test [7] and 260 nM in test [3].

Regarding `O=C(O)Cc1ccc(C=C2CCN(C(=O)C(c3ccccc3)c3ccccc3)CC2)cc1`, the IC50 in test [7] was determined as 4500 nM; in test [5], 75 nM. In test [4], this molecule returned an inhibition of 63%.

The term inhibition denotes the share of the control response that was lost under treatment. As a reminder, the IC50 is the concentration that inhibits the measured activity by half.

(Values after ChEMBL document CHEMBL1135527, “Synthesis and evaluation of 2'-substituted 4-(4'-carboxy- or 4'-carboxymethylbenzylidene)-N-acylpiperidines: highly potent and in vivo active steroid 5alpha-reductase type 2 inhibitors” (J Med Chem, 2002).)
